High-throughput results deposited in PubChem BioAssay by The Scripps Research Institute Molecular Screening Center.
OX1R antag-1 – human HCRTR1 antagonism; O43613; CHO/OX1R cells, Fluo-8 calcium fluorescence, orexin A; inhibition, % at 5 µM; hit rate 0.43% among 330,000;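 active = inhibition above its plate's threshold, mean inhibition of all tested compounds on the plate plus 3 SD, cut at about 37% in these data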
Target sequence (O43613 whole entry, looked up): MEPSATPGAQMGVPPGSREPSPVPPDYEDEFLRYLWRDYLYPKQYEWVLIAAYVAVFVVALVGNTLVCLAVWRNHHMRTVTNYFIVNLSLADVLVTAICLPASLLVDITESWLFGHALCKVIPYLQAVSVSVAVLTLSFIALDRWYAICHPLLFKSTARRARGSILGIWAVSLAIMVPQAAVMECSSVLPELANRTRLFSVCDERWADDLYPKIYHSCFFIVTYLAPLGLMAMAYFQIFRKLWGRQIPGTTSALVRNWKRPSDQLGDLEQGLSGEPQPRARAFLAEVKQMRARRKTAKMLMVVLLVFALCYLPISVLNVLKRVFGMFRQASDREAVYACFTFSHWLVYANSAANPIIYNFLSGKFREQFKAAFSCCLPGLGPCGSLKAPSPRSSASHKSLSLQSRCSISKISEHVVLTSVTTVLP
GalR3 antag – blocks the human galanin receptor 3. O60755. HEK293 GalR3-CNG cAMP membrane potential fluorescence; galR3 body fused to GalR1 C-terminus. inhibition, % at 3 µM. hit rate 0.44% among 360,000. AID 651719;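 active = inhibition above the screen-wide average plus 3 SD, cut at about 13% in these data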;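 also: forskolin and galanin both at EC90 stimulate the cells; cAMP rise reported by CNG channel membrane potential dye signal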
Target sequence (O60755 1-299 limits assumed): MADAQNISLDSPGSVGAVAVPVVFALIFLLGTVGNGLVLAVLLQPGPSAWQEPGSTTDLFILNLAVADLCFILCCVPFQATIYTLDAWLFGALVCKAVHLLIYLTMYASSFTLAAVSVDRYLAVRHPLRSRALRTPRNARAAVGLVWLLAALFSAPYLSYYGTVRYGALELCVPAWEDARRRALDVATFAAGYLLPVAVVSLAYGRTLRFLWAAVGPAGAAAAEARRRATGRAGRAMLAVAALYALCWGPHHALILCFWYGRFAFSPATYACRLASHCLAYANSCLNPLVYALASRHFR
TAAR1 antagonist – human TAAR1 antagonism | Q96RJ0 | CHO RD-HGA16 TAAR1, Fluo-8 calcium fluorescence, antagonist | inhibition, % at 3 µM | hit rate 1.5% among 360,000;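 active = inhibition above a per-plate cutoff, the mean inhibition of test compounds on that plate plus 3 SD, cut at about 49% in these data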
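Test system – hTAAR1-expressing CHO RD-HGA16 cells, Gα16-coupled · Also added – β-PEA at EC80 concentration, post-compound challenge · Compound – 3 µM, single point · Incubation – dye loading 75 min at 37 °C, then 30 min room temperature · Measured by – Fluo-8 intracellular calcium dye fluorescence, real-time kinetic reads · Benchmarks – vehicle and agonist controls · Replicates – singlicate, one well per test compound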
OX1R antag-2 – OX1R (human) antagonism | inhibition, % at 6.6 µM | OX1R-expressing cells, FRET antagonist read-out | hit rate 1.8% among 330,000; in the data active = inhibition mostly above about 38%, no sharp cut-off; inactive = mostly below about 40%
TAAR1 agonist – human TAAR1 agonism; Q96RJ0; AID 624467; hit rate 0.99% among 360,000; activation, % at 3 µM; CHO RD-HGA16 TAAR1, Fluo-8 calcium fluorescence; vehicle wells 0%, saturating PEA agonist 100%;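 active = activation above the mean activation of all test compounds in the run plus 3 SD, cut at about 38% in these data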
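Benchmarks: low control DMSO, high control PEA (EC100); System: CHO RD-HGA16 cells carrying human TAAR1 plus Gα16; Detection: Fluo-8 fluorescence, 5 s baseline then 140 s kinetic read; Schedule: 17-24 h plating, Fluo-8 75 min 37 °C, 30 min RT; Read-out basis: % activation from peak over basal fluorescence ratio, DMSO-to-PEA scaled.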
CHO parental Ca – counter-screen for OX1R antagonists: effect in parental CHO cells; parental CHO-K1, ATP-induced calcium, Fluo-8 fluorescence; inhibition, % at 5.6 µM; hit rate 0.63% among 330,000; AID 463079;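 active = inhibition above that plate's mean sample inhibition plus 3 SD, cut at about 26% in these data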
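Material: parental CHO cells / Compound: single nominal dose of 5.6 µM per compound / Signal: Fluo-8 fluorescence / Replicates: singlicate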
Large screens that a line does not name were inactive. Most compounds without a hit are left out; they make up all but 4.3% or so of the library.

COC(=O)/C(=C(/F)Sc1cc(C)c(O)c(C)c1)C(F)(F)F	CHO parental Ca 33 (no result: GalR3 antag, TAAR1 antagonist, TAAR1 agonist)
CN(C)/C=C/c1[nH]c(=O)[nH]c(=O)c1[N+](=O)[O-]	none
Nc1sc(-c2ccccc2)cc1C(=O)N1CCNCC1	none (no result: OX1R antag-1, OX1R antag-2, CHO parental Ca)
O=S(=O)(Oc1ccc(C(=S)N2CCOCC2)cc1)c1ccc(Cl)cc1	none
O=[N+]([O-])c1ccc(O)c(/C=N/n2c(CO)nc3ccccc32)c1	none
COc1cccc(NC(=O)N(C)C[C@H]2Oc3ncc(Br)cc3C(=O)N([C@H](C)CO)C[C@H]2C)c1	none (no result: OX1R antag-1, OX1R antag-2, CHO parental Ca)
Cc1nc(-c2cccc(NC(=O)c3cccs3)c2)cs1	none
Cc1ccc(C(=O)Nc2cccc3cccnc23)cc1C	OX1R antag-2 68.5
Cc1ccc(NC(=O)C(=O)NCC2CCCN2S(=O)(=O)c2cccs2)cc1C (stereo not drawn)	none
COc1cc(/C=C2\CCCc3c2nc2ccccc2c3C(=O)O)cc([N+](=O)[O-])c1O	none
Cc1cnc(C(=O)OCC(=O)Nc2ccccc2-c2ccccc2)cn1	none
Cc1ccc(C(=O)OCC(=O)N(CCc2ccccc2)Cc2ccccc2)cc1S(=O)(=O)N1CCOCC1	TAAR1 antagonist 50
O=C(NCCCN1CCN(CCCNC(=O)c2cc([N+](=O)[O-])ccc2Cl)CC1)c1cc([N+](=O)[O-])ccc1Cl	OX1R antag-2 72
O=C1Nc2ccc(Br)cc2/C1=C/C(=O)c1ccc2c(c1)OCO2	none
CC1CCC2(CC1)NC(=O)N(CC(=O)c1ccc(CNC(=O)C(C)(C)C)s1)C2=O (stereo not drawn)	OX1R antag-2 35
Cc1cc(C)n2ncc(-c3cccc(Br)c3)c2n1	none
O=c1ccc2ccc(Oc3ccc([N+](=O)[O-])cc3[N+](=O)[O-])cc2o1	OX1R antag-2 85.3 (no result: GalR3 antag, TAAR1 antagonist, TAAR1 agonist)
CC(=O)c1cccc(NC(=S)NC(=O)Cc2ccccc2)c1	none
CCOC(=O)C1=C(C)c2ccccc2N(C(=O)OC)C1(C)C(=O)OCC (stereo not drawn)	OX1R antag-2 33
COc1cccc(C#Cc2ccc3c(c2)O[C@@H](CN(C)C(=O)c2ccccn2)[C@@H](C)CN([C@H](C)CO)S3(=O)=O)c1	TAAR1 antagonist 49.5 (no result: OX1R antag-1, OX1R antag-2, CHO parental Ca)
O=C(/C=C/c1cccc(Cl)c1)c1ccc([N+](=O)[O-])o1	TAAR1 agonist 57
COc1cccc(N=Nc2ccc(O)c3ncccc23)c1	OX1R antag-1 49, TAAR1 antagonist 70, CHO parental Ca 55
Cc1cccc(OCc2nc(C#N)c(N3CC(C)CC(C)C3)o2)c1 (stereo not drawn)	CHO parental Ca 37.9
CCCCN1C(=O)C(=O)N(CC(=O)Nc2sc(C)c(C)c2C(=O)OC)C1=O	none
O=c1[nH]cc(C=NNc2ccccc2)c(=O)[nH]1	none (no result: OX1R antag-1, OX1R antag-2, CHO parental Ca)
O=C(NCCC1=CCCCC1)C1CCN(S(=O)(=O)c2ccccc2)CC1	none
COc1ccc(Cn2nc(C)cc2C)cc1OC	CHO parental Ca 99
Cc1ccc2nc(N(CCN(C)C)C(=O)/C=C/c3cccs3)sc2c1	none
CC(C)n1c2ccccc2c2nnc(SCC(=O)OCN3C(=O)c4ccccc4C3=O)nc21	OX1R antag-2 49.6
Cc1ccccc1NC(=O)C(=O)NCC1CCCN1S(=O)(=O)c1cccs1 (stereo not drawn)	OX1R antag-2 33.6
COCCn1c(C)cc(C(=O)CN2C(=O)NC3(CCCCCCC3)C2=O)c1C	OX1R antag-2 63
N#CC1=C(N)NC(SCC(=O)c2ccc(Br)cc2)=C(C#N)C12CCCCC2	TAAR1 antagonist 66
COc1ccccc1-c1cccc(-c2nc(C(=O)N3CCCCC3)cc3c2[C@H](CCO)N(S(=O)C(C)(C)C)C3)c1 (stereo partly drawn)	TAAR1 antagonist 57.7 (no result: OX1R antag-1, OX1R antag-2, CHO parental Ca)
Cc1ccc(-n2[nH]c3c4c(ccc3c2=O)C(=O)c2ccccc2C4=O)cc1	none
COc1ccc(Nc2cc(C)nc(N)n2)cc1	none
CCOC(=O)N1CCN(C(=O)CS(=O)(=O)c2cn(Cc3ccc(F)cc3)c3ccccc23)CC1	OX1R antag-2 62 (no result: GalR3 antag)
COc1ccc(C)c2sc(N(CCCN(C)C)C(=O)c3ccc(S(=O)(=O)N4CCc5ccccc5C4)cc3)nc12	TAAR1 agonist 48
CC1(C(=O)NCc2ccccc2)CCC(=O)N1C1CC1 (stereo not drawn)	none (no result: OX1R antag-1, OX1R antag-2, CHO parental Ca)
COC(=O)Cc1ccc(NC(=O)c2ccc3c(c2)C(=O)N(CC2CCCO2)C3=O)cc1 (stereo not drawn)	none
Cc1ccc(C(=O)N/N=C\c2ccc([N+](=O)[O-])s2)cn1	none
C=CCN(c1ccccc1Cl)S(=O)(=O)c1cccc(C(=O)NCCc2ccc(OC)cc2)c1	TAAR1 antagonist 60.6
Nc1c(C(=O)Nc2nccs2)sc2nc(-c3cccs3)cc(C(F)(F)F)c12	OX1R antag-1 47, CHO parental Ca 42
Oc1ccc(/C=N/Nc2ccnc3cc(Cl)ccc23)c(O)c1	TAAR1 agonist 44
N#C/C(=C/c1ccc(N2CCOCC2)o1)c1ccc(Br)cc1	TAAR1 antagonist 57
COc1ccccc1C(=O)Oc1cc(N)n(S(=O)(=O)c2ccc(C)cc2)n1	none
CCc1ccc(NC(=O)c2nc(S(=O)(=O)Cc3ccccc3)ncc2Cl)cc1	OX1R antag-1 63, CHO parental Ca 57
O=C(NCCOC(=O)c1ccc([N+](=O)[O-])cc1)c1cccnc1	OX1R antag-2 68.7
COc1ccc(-c2ccc3c(n2)CCCN3S(=O)(=O)c2ccc(C(F)(F)F)cc2)cc1	none (no result: OX1R antag-1, OX1R antag-2, CHO parental Ca)
COc1ccc(-c2sc3cc4c(cc3c2C#CCO)OCO4)cc1	none
CCCCC[n+]1ccn(C2=C([O-])c3ccccc3C(=O)/C2=N\S(=O)(=O)c2ccc(Cl)cc2)c1	none
O=C(O)CCC(=O)Nc1ccccc1C(=O)NCCc1ccccc1	none
Cc1ccc(CNC(=O)c2ccc(CNS(=O)(=O)c3ccc4c(c3)C(C)(C)C(=O)N4C)cc2)o1	none
O=C(NC(=S)Nc1ccccc1C(=O)O)c1ccc2ccccc2c1	none
O=C1N=NC2=C1c1c3ccccc3c(O)n1CC2	OX1R antag-2 56
COC(=O)[C@@]1(Cc2ccc(F)cc2)[C@H]2c3cc(C(=O)N(C)C)n(CCc4ccccn4)c3C[C@H]2CN1C(=O)c1ccccc1	none
O=C(NC1CCCC1)c1cc(COc2ccc3ncccc3c2)on1	CHO parental Ca 52 (no result: GalR3 antag, TAAR1 antagonist, TAAR1 agonist)
COC(=O)/C(=C1/Oc2cc(C)oc(=O)c2S1)C(F)(F)F	none
Cc1ccccc1OCCNc1cc(N2CCCCC2)ccc1[N+](=O)[O-]	CHO parental Ca 36.6
CC(C)CCN1C(=O)c2cccc3c(N)ccc(c23)C1=O	OX1R antag-1 91, TAAR1 antagonist 78, TAAR1 agonist 149, CHO parental Ca 85
CC1(C)S[C@@H]2C(C(=O)OCc3ccccc3)NC(=O)N2C1C(=O)OCc1ccccc1 (stereo partly drawn)	TAAR1 antagonist 51
Cc1cccc(-n2c(SCC(=O)N3CC(=O)Nc4ccccc43)nc3ccccc3c2=O)c1C	none
Cc1ccc2nc3c(cc(C(=O)NCCN4CCOCC4)c(=N)n3CCCN3CCOCC3)c(=O)n2c1	OX1R antag-2 71 (no result: GalR3 antag, TAAR1 antagonist, TAAR1 agonist)
